For data set [1], the system named is Homo sapiens. Put plainly: Drug level in human plasma assessed as compound formation treated with [14C]muraglitazar at 20 mg, po administered as single dose measured after 1 hr by HPLC analysis. Type of data set: ADME, organism-based. To be noted: in vivo. The gist of the method: (§1)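 Healthy males aged 18–45 (four subjects) fasted at least 8 h, then took a single oral PEG-400 solution (~100 μCi) of [14C]muraglitazar 20 mg or [14C]peliglitazar 10 mg. K2EDTA plasma was taken at 1, 4, 12 and 24 h, acidified to 5% acetic acid and stored at -20 °C. Plasma was pooled across subjects, extracted three times with methanol/acetonitrile (1:3), and fractions from HPLC system II were radiocounted. Concentration came from relative radioactivity distribution, total radioactivity and specific activity.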

For another data set, the system named is Plasma. Nature of the data set: Stability in human plasma assessed as aglycon formation rate by HPLC analysis in presence of 50 mM phosphate. Type of data set: ADME, cell-free. The gist of the method: (§2)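 Synthetic 1-O-β-acyl glucuronide at 50 μg/mL, incubated at 37°C and pH 7.4. […] used 50 mM sodium phosphate buffer; […] used human plasma buffered with 50 mM phosphate. Samples were taken at 0.25–48 h (3 tubes per time point), frozen at -80 °C and run on HPLC system III. Aglycon formation rate is the mean of rates within the linear range (<3 hr).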

The subject of data set [2] is Liver microsome. Nature of the data set: Drug metabolism in human liver microsomes assessed as glucuronide oxidation rate per mg of protein in presence of NADPH. The format is ADME. The gist of the method:
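Acyl glucuronide (20 μM) was incubated for 15 min with human liver microsomes (2 mg/mL protein) in 50 mM sodium phosphate, with and without 1 mM NADPH. Products were separated on HPLC system II, quantified by UV at 278 nm and identified by LC/MS.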
Background: Liver microsomes are a subcellular fraction often used to study metabolism.

Data set [3] is described as follows: Chemical stability of compound assessed as aglycon formation rate in 50 mM phosphate buffer at pH 7.4 by HPLC analysis. Type of data set: physicochemical. The gist of the method:
as §2

A short description of data set [4]: Drug excretion in human bile treated with [14C]muraglitazar at 20 mg, po measured during 3 to 8 hrs. Type of data set: ADME, organism-based. Conditions: in vivo.
Data set [5] is described as follows: Drug excretion in human urine treated with [14C]muraglitazar at 20 mg, po measured during 0 to 168 hrs. The format is ADME, organism-based. To be noted: in vivo.
For another data set, the system named is Hepatocyte. Put plainly: Drug metabolism in human hepatocytes assessed as glucuronidation rate per 10^6 cells at 5 uM after 1 hr by LC-MS/HPLC analysis in Krebs-Henseleit buffer.
Data set [6] relates to Homo sapiens. Put plainly: Drug metabolism in human plasma assessed as muraglitazar-1-O-beta-acyl glucuronide formation at 20 mg, po administered as single dose after 1 hr by HPLC analysis. Type of data set: ADME, organism-based. To be noted: in vivo. Summed up:
(§3)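 Healthy male volunteers received a single oral [14C] dose (approximately 100 μCi) in PEG-400 after fasting. K2EDTA blood drawn at 1, 4, 12 and 24 h. Plasma acidified to 5% acetic acid, stored at -20°C, pooled across subjects and extracted three times with methanol/acetonitrile (1:3). Radio-HPLC used fraction collection and counting; protein pellets were counted after NaOH digestion.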

Data set [7] has as its system Homo sapiens. Put plainly: Drug metabolism in human plasma assessed as acyl isomer formation at 20 mg, po administered as single dose by HPLC analysis. Type of data set: ADME, organism-based. Conditions: in vivo. Summed up: as §3
The subject of data set [8] is Liver microsome. Put plainly: Drug metabolism in human liver microsomes assessed as glucuronidation rate per mg of protein at 10 uM after 15 mins by LC-MS/HPLC analysis in presence of 2 mM UDPGA. Conditions: 0.25 h. The format is ADME. Summed up: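 Human liver microsomes (1 mg/mL protein) with substrate 10 μM final, UDPGA 2 mM, MgCl2 10 mM, Tris 100 mM pH 7.4. Started with substrate at 37°C, stopped after 15 min with one volume acetonitrile, centrifuged. Supernatant analysed by LC/MS; fraction from the 278 nm UV trace as metabolite/(metabolite + parent).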

For data set [9], the system named is Homo sapiens. Put plainly: Drug metabolism in human plasma assessed as muraglitazar-1-O-beta-acyl glucuronide formation at 20 mg, po administered as single dose measured after 4 to 24 hrs by HPLC analysis. The format is ADME, organism-based. To be noted: in vivo. The gist of the method:
as §3

The nature of data set [10]: Drug excretion in human bile at 20 mg, po measured during 3 to 8 hrs. The format is ADME, organism-based. To be noted: read-out: Drug excretion.
Data set [11] can be described thus: Drug excretion in human urine at 20 mg, po measured during 0 to 168 hrs. The format is ADME, organism-based. To be noted: read-out: Drug excretion.
For data set [12], the system named is Homo sapiens. Nature of the data set: Drug level in human plasma assessed as compound formation treated with [14C]peliglitazar at 10 mg, po administered as single dose measured after 1 to 24 hrs by HPLC analysis. Type of data set: ADME, organism-based. To be noted: in vivo. The gist of the method:
as §1

Data set [13] in a line: Drug excretion in human urine treated with [14C][…] at […], po measured during 0 to 168 hrs. The format is ADME, organism-based. To be noted: in vivo.
Data set [14] in a line: Drug excretion in human bile treated with [14C][…] at […], po measured during 3 to 8 hrs. The format is ADME, organism-based. Conditions: in vivo.
Data set [15] has as its system Homo sapiens. Nature of the data set: Drug metabolism in human plasma assessed as acyl isomer formation at 10 mg, po administered as single dose by HPLC analysis. Type of data set: ADME, organism-based. Conditions: in vivo. Summed up:
as §3

For data set [16], the system named is Homo sapiens. Put plainly: Drug metabolism in human plasma assessed as peliglitazar-1-O-beta-acyl glucuronide formation at 10 mg, po administered as single dose measured after 1 to 24 hrs by HPLC analysis. Conditions: in vivo. Type of data set: ADME, organism-based. Summed up:
as §3

Drawing on ChEMBL document CHEMBL3526120, “Plasma stability-dependent circulation of acyl glucuronide metabolites in humans: how circulating metabolite profiles of muraglitazar and peliglitazar can lead to misleading risk assessment” (Drug Metab Dispos, 2011), this text covers Drug metabolism, Drug excretion and dose excreted for six molecules.

On to `COc1ccc(OC(=O)N(CC(=O)O[C@@H]2O[C@H](C(=O)O)[C@@H](O)[C@H](O)[C@H]2O)Cc2ccc(OCCc3nc(-c4ccccc4)oc3C)cc2)cc1`, for which the Drug metabolism entry was “metabolite_detected” in the data set on Homo sapiens [1], 16.7 ug/ml.hr in the data set with Plasma, 22 pmol/min in the data set on Liver microsome [2] and 3.5 ug/ml.hr in data set [3]. For the same molecule, the Drug excretion is 15% in data set [4] and 0.81% in data set [5].

As for `COc1ccc(OC(=O)N(CC(=O)O)C[14c]2[14cH][14cH][14c](OCCc3nc(-c4ccccc4)oc3C)[14cH][14cH]2)cc1`, the Drug metabolism with Hepatocyte is 60 pmol/min; with Homo sapiens [6], “metabolite_detected”; in the data set with Homo sapiens [7], “metabolite_not_detected”; in the data set on Liver microsome [8], 33 pmol/min; with Homo sapiens [9] it was “metabolite_not_detected”.

As to `COc1ccc(OC(=O)N(CC(=O)O)[C@@H](C)c2ccc(OCCc3nc(-c4ccccc4)oc3C)cc2)cc1` [PELIGLITAZAR], the dose excreted in data set [10] was 24.4%; in data set [11], 1.24%.

In the case of `COc1ccc(OC(=O)N(CC(=O)O[C@@H]2O[C@H](C(=O)O)[C@@H](O)[C@H](O)[C@H]2O)[C@@H](C)c2ccc(OCCc3nc(-c4ccccc4)oc3C)cc2)cc1`, the Drug metabolism result in the data set on Homo sapiens [12] was “metabolite_detected”; with Plasma, 5.9 ug/ml.hr; in the data set on Liver microsome [2], 24 pmol/min; in [3], 0.5 ug/ml.hr. Also, the Drug excretion is 0.24% in data set [13] and 16% in data set [14].

Take `COc1ccc(OC(=O)N(CC(=O)O)[14C@@H](C)c2ccc(O[14CH2]Cc3nc(-c4ccccc4)oc3C)cc2)cc1`: the Drug metabolism entry in the data set with Homo sapiens [15] is reported as “metabolite_not_detected”; in the data set with Hepatocyte, 49 pmol/min; in the data set on Homo sapiens [16], “metabolite_detected”; in the data set with Liver microsome [8] it was 32 pmol/min.

As to `COc1ccc(OC(=O)N(CC(=O)O)Cc2ccc(OCCc3nc(-c4ccccc4)oc3C)cc2)cc1` [MURAGLITAZAR], the dose excreted in [10] stood at 39.9%; in data set [11] it was 2.13%.
